Source: ChEMBL document CHEMBL2169747, “Synthesis and biological properties of highly sequence-specific-alkylating N-methylpyrrole-N-methylimidazole polyamide conjugates” (J Med Chem, 2012)
Active and inactive are the calls of the source. The calls are words filed in the database; no cut-off is given here.

Experiments:
A549 [1] = assay: Cytotoxicity against human A549 cells assessed as cell growth inhibition after 48 hrs by microplate reader analysis; format: functional, cell-based; details: A549, 48 h
Procedure, shortened: (§1)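 Medium was RPMI-1640 for EBC-1, A549 and DU145, and DMEM for PC-3, SK-N-SH and K562. Both media had 10% heat-inactivated FBS plus penicillin/streptomycin; cells were kept at 37 °C, 5% CO2. Cells were seeded at 5000/well and given compound from DMSO stock (final 0.1% DMSO) for 48 h. Viability was read by WST-8 colorimetry, absorbance at 450 and 600 nm, and IC50 determined.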

Nucleic Acid = assay: Induction of calf thymus DNA cleavage at 10 to 25 nM after 12 h by PAGE analysis; format: nucleic-acid assay; details: in the assay text read “208-bp PCR fragment DNA” for “calf thymus DNA”
Procedure, shortened: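 5′-Texas Red-labeled 208 bp PCR fragments alkylated in 5.0 mM sodium phosphate (pH 7.0) with 10% DMF, room temperature, 12 h. Quenched with calf thymus DNA and heated 95 °C for 5 min under neutral conditions. Recovered DNA in formamide loading dye, heated 95 °C 20 min, then run on 6% denaturing polyacrylamide gel with 6.0 M urea at 1.5 kV, 40 °C.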

[2] = Cytotoxicity against human EBC1 cells assessed as cell growth inhibition after 48 hrs by microplate reader analysis; format: functional, cell-based; details: EBC-1, 48 h; procedure, shortened: as §1
A549 [3] = assay: Downregulation of SLC4A4 gene expression in human A549 cells at 26 nM after 12 hrs by microarray analysis relative to control; format: functional
Procedure, shortened: (§2)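 A549 cells (RPMI-1640, 10% heat-inactivated FBS, penicillin/streptomycin, 37 °C, 5% CO2) seeded at 4 × 10^5 per 60 mm dish. Exposed 12 h to conjugate at 21, 26, 34 or 100 nM in medium with 0.1% DMSO, against 0.1% DMSO control. Whole-genome (~25 000 genes) expression profiled by microarray.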

A549 [4] = assay: Downregulation of RABGAP1L gene expression in human A549 cells at 26 nM after 12 hrs by microarray analysis relative to control; format: functional; procedure, shortened: as §2
DU-145 [5] = assay: Antiangiogenic activity against human DU145 cells; format: functional, cell-based
DU-145 [6] = assay: Cytotoxicity against human DU145 cells assessed as cell growth inhibition after 48 hrs by microplate reader analysis; format: functional, cell-based; details: DU-145, 48 h; procedure, shortened: as §1
SK-N-SH = assay: Cytotoxicity against human SK-N-SH cells assessed as cell growth inhibition after 48 hrs by microplate reader analysis; format: functional, cell-based; procedure, shortened: as §1
A549 [7] = assay: Antiangiogenic activity against human A549 cells; format: functional, cell-based
Mus musculus [8] = assay: Toxicity in BALB/c nu/nu mouse at 1.6 mg/kg, iv administered as liposomal conjugate for 14 days; format: organism-based; set-up: dose 1.6 mg/kg, route intravenous; details: in vivo, 336 h
Procedure, shortened: (§3)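 Pre-test in male BALB/c-nu/nu mice without xenografts. Naked conjugate was dissolved in 100% DMSO and given ip at 0.50 mg/kg (12.5 μg/mouse). Liposomal conjugate (0.33 mg/mL in 17 mM lipid, hydrated with water and sonicated) was given iv at 1.6 mg/kg (41 μg/mouse), 125 μL single dose.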

A549 [9] = assay: Upregulation of GADD45A gene expression in human A549 cells at 26 nM after 12 hrs by microarray analysis relative to control; format: functional
Procedure, shortened: (§4)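 4 ×10^5 A549 cells seeded per 60 mm dish and treated 12 h with conjugate (21, 26, 34 or 100 nM) in medium; control medium contained 0.1% DMSO, with conjugates added as 0.1% DMSO solutions. Whole human genome (~25 000 genes) expression profiled by microarray against the DMSO control. A549 culture: RPMI-1640 with 10% heat-inactivated FBS, penicillin/streptomycin, 37 °C, 5% CO2.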

A549 [10] = assay: Downregulation of HS2ST1 gene expression in human A549 cells at 26 nM after 12 hrs by microarray analysis relative to control; format: functional
Procedure, shortened: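 A549 cells, 4 × 10^5 per 60 mm dish, were exposed to conjugate for 12 h in medium with 0.1% DMSO; vehicle control was 0.1% DMSO. Whole human genome (~25 000 genes) expression was profiled by microarray and expression compared with the control.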

K562 = assay: Cytotoxicity against human K562 cells assessed as cell growth inhibition after 48 hrs by microplate reader analysis; format: functional, cell-based; details: K562, 48 h; procedure, shortened: as §1
A549 [11] = assay: Antitumor activity against human A549 cells xenografted in BALB/c-nu/nu mouse assessed as effect on tumor growth at 1.6 mg/kg, iv administered as liposomal conjugate for 14 days; format: functional, organism-based; set-up: dose 1.6 mg/kg
Procedure, shortened: (§5)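 Male BALB/c-nu/nu mice (5 weeks, 15−22 g) with subcutaneous right-subaxillary A549 or DU145 xenografts (3 × 10^6 cells/mouse), grouped by tumor size. Liposomes were made from a lipid film hydrated in water and bath-sonicated 2 h, giving 330 μg/mL conjugate in 17 mM lipid. A single 125 μL intravenous dose (41 μg/mouse) was given on day 0. Tumor size and weight were read every other day for 14 days. n = 5 or 6.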

Mus musculus [12] = assay: Toxicity in BALB/c nu/nu mouse at 0.50 mg/kg, ip for 14 days; format: organism-based; set-up: dose 0.5 mg/kg, route intraperitoneal; details: in vivo, 0.5 mg/kg, 336 h; procedure, shortened: as §3
A549 [13] = assay: Upregulation of HES2 gene expression in human A549 cells at 26 nM after 12 hrs by microarray analysis relative to control; format: functional; procedure, shortened: as §4
A549 [14] = assay: Antitumor activity against human A549 cells xenografted in BALB/c-nu/nu mouse assessed as effect on tumor growth at 0.50 mg/kg, ip for 14 days; format: functional, organism-based; set-up: dose 0.5 mg/kg
Procedure, shortened: (§6)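 Male BALB/c-nu/nu mice, 5 weeks old, 15−22 g. Cells were implanted subcutaneously in the right subaxillary region at 3 × 10^6 cells/mouse: 50 μL for A549, 100 μL for DU145, with HBSS and Matrigel used. Mice were grouped by tumor size. The naked conjugate was given intraperitoneally once on day 0 as 20 μL at 625 μg/mL in 100% DMSO (12.5 μg/mouse). Tumor size and weight were measured every other day for 14 days. n = 7 or 8.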

DU-145 [15] = assay: Antitumor activity against human DU145 cells xenografted in BALB/c-nu/nu mouse assessed as effect on tumor growth at 1.6 mg/kg, iv administered as liposomal conjugate for 14 days; format: functional, organism-based; set-up: dose 1.6 mg/kg; procedure, shortened: as §5
DU-145 [16] = assay: Antitumor activity against human DU145 cells xenografted in BALB/c-nu/nu mouse assessed as effect on tumor growth at 0.50 mg/kg, ip for 14 days; format: functional, organism-based; set-up: dose 0.5 mg/kg; procedure, shortened: as §6
PC-3 = assay: Cytotoxicity against human PC3 cells assessed as cell growth inhibition after 48 hrs by microplate reader analysis; format: functional, cell-based; details: PC-3, 48 h; procedure, shortened: as §1
A549 [17] = assay: Downregulation of Q8N570 gene expression in human A549 cells at 34 nM after 12 hrs by microarray analysis relative to control; format: functional; procedure, shortened: as §2
A549 [18] = assay: Downregulation of RABGAP1L gene expression in human A549 cells at 34 nM after 12 hrs by microarray analysis relative to control; format: functional; procedure, shortened: as §2
A549 [19] = assay: Upregulation of BTG2 gene expression in human A549 cells at 34 nM after 12 hrs by microarray analysis relative to control; format: functional; procedure, shortened: as §4
A549 [20] = assay: Upregulation of U124 gene expression in human A549 cells at 34 nM after 12 hrs by microarray analysis relative to control; format: functional; procedure, shortened: as §4
A549 [21] = assay: Downregulation of PTPRK gene expression in human A549 cells at 34 nM after 12 hrs by microarray analysis relative to control; format: functional; procedure, shortened: as §2

CC(=O)Nc1cn(C)c(C(=O)Nc2cc(C(=O)Nc3cc(C(=O)NCCC(=O)Nc4cc(C(=O)NCCCC(=O)Nc5cc(C(=O)NCCC(=O)Nc6cn(C)c(C(=O)Nc7ccc8[nH]c(C(=O)N9CC(CCl)c%10c9cc(O)c9ccccc%109)cc8c7)n6)n(C)c5)n(C)c4)n(C)c3)n(C)c2)n1 (racemic)
IC50 (A549 [1]): 25.7 nM | Activity (Nucleic Acid): Active | IC50 [2]: 60.3 nM | fold change (FC) (A549 [3]): 0.273 | fold change (FC) (A549 [4]): 0.155 | Activity (DU-145 [5]): inactive | IC50 (DU-145 [6]): 6.03 nM | IC50 (SK-N-SH): 19.1 nM | Activity (A549 [7]): inactive | Activity (Mus musculus [8]): Non-toxic | fold change (FC) (A549 [9]): 7 | fold change (FC) (A549 [10]): 0.329 | IC50 (K562): 9.12 nM | Activity (A549 [11]): inactive | Activity (Mus musculus [12]): Non-toxic | fold change (FC) (A549 [13]): 9.4 | Activity (A549 [14]): inactive | Activity (DU-145 [15]): Active | Activity (DU-145 [16]): inactive | IC50 (PC-3): 12.6 nM

CC(=O)Nc1cn(C)c(C(=O)Nc2cn(C)c(C(=O)Nc3cc(C(=O)NCCC(=O)Nc4cc(C(=O)NCCCC(=O)Nc5cn(C)c(C(=O)NCCC(=O)Nc6cn(C)c(C(=O)Nc7ccc8[nH]c(C(=O)N9CC(CCl)c%10c9cc(O)c9ccccc%109)cc8c7)n6)n5)n(C)c4)n(C)c3)n2)n1 (racemic)
IC50 (A549 [1]): 33.9 nM | Activity (Nucleic Acid): Active | IC50 [2]: 170 nM | fold change (FC) (A549 [17]): 0.186 | Activity (DU-145 [5]): inactive | fold change (FC) (A549 [18]): 0.276 | IC50 (DU-145 [6]): 6.31 nM | IC50 (SK-N-SH): 40.7 nM | fold change (FC) (A549 [19]): 9.7 | Activity (A549 [7]): inactive | fold change (FC) (A549 [20]): 5.6 | IC50 (K562): 11.5 nM | Activity (A549 [11]): inactive | Activity (A549 [14]): inactive | Activity (DU-145 [16]): inactive | IC50 (PC-3): 19.1 nM | fold change (FC) (A549 [21]): 0.189
